ChEMBL document CHEMBL3244241, “Synthesis of cephalotaxine esters and correlation of their structures with antitumor activity” (J Med Chem, 1977)
Calls of active or inactive are those of the source. No cut-off for these calls is given here.

Tests used:
P388 [1] = assay: Antitumor activity against mouse P388 cells allografted in ip dosed DBA/2 mouse administered for 9 days; format: functional, organism-based
Summary of the method: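 P388 lymphocytic leukemia in DBA/2 mice; one intraperitoneal injection per day for 9 days. […] Injection vehicles were water + alcohol, saline + Tween 80, or aqueous 0.5% citric acid. Some tests were duplicated, and 30-day cures were recorded.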

Mus musculus [2] = assay: Toxicity in DBA/2 mouse allografted with mouse P388 cells at >80 mg/kg/day, ip for 9 days; format: organism-based; details: in vivo, 216 h
Summary of the method: (§1)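 DBA/2 mice bearing P388 lymphocytic leukemia received one intraperitoneal injection per day for 9 days, given in the vehicle named for each test (water/alcohol-based, saline or saline + Tween 80). Toxicity was noted during dosing alongside survival scoring (T/C, treated versus control mean survival time).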

P388 [3] = assay: Antitumor activity against mouse P388 cells allografted in DBA/2 mouse assessed as host survival at 365 mg/kg/day, ip for 9 days compound administered through water+alcohol vehicle relative to control; format: functional; details: route intraperitoneal
Summary of the method: (§2)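 P388 lymphocytic leukemia in DBA/2 mice. Dosing was one intraperitoneal injection per day for 9 days in the vehicle stated. […] Duplicate tests were run for some doses.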

Mus musculus [4] = assay: Toxicity in DBA/2 mouse allografted with mouse P388 cells at 400 mg/kg/day, ip for 9 days; format: organism-based; set-up: route intraperitoneal; details: in vivo, 216 h; summary of the method: as §1
Mus musculus [5] = assay: Toxicity in DBA/2 mouse allografted with mouse P388 cells assessed as change in body weight at 40 mg/kg/day, ip for 9 days compound administered through water+alcohol vehicle; format: organism-based; set-up: route intraperitoneal; details: in vivo, 216 h; summary of the method: as §1
Mus musculus [6] = assay: Toxicity in DBA/2 mouse allografted with mouse P388 cells assessed as change in body weight at 160 mg/kg/day, ip for 9 days compound administered through water+alcohol vehicle; format: organism-based; set-up: route intraperitoneal; details: in vivo, 216 h; summary of the method: as §1
P388 [7] = assay: Antitumor activity against mouse P388 cells allografted in DBA/2 mouse assessed as host survival at 40 mg/kg/day, ip for 9 days compound administered through water+alcohol vehicle relative to control; format: functional; details: route intraperitoneal; summary of the method: as §2
Mus musculus [8] = assay: Toxicity in DBA/2 mouse allografted with mouse P388 cells assessed as change in body weight at 365 mg/kg/day, ip for 9 days compound administered through water+alcohol vehicle; format: organism-based; set-up: route intraperitoneal; details: in vivo, 216 h; summary of the method: as §1
P388 [9] = assay: Antitumor activity against mouse P388 cells allografted in DBA/2 mouse assessed as host survival at 80 mg/kg/day, ip for 9 days compound administered through water+alcohol vehicle relative to control; format: functional; details: route intraperitoneal; summary of the method: as §2
Mus musculus [10] = assay: Toxicity in DBA/2 mouse allografted with mouse P388 cells assessed as change in body weight at 80 mg/kg/day, ip for 9 days compound administered through water+alcohol vehicle; format: organism-based; set-up: route intraperitoneal; details: in vivo, 216 h; summary of the method: as §1
Mus musculus [11] = assay: Toxicity in DBA/2 mouse allografted with mouse P388 cells assessed as change in body weight at 240 mg/kg/day, ip for 9 days compound administered through water+alcohol vehicle; format: organism-based; set-up: route intraperitoneal; details: in vivo, 216 h; summary of the method: as §1
P388 [12] = assay: Antitumor activity against mouse P388 cells allografted in DBA/2 mouse assessed as host survival at 160 mg/kg/day, ip for 9 days compound administered through water+alcohol vehicle relative to control; format: functional; details: route intraperitoneal; summary of the method: as §2
P388 [13] = assay: Antitumor activity against mouse P388 cells allografted in DBA/2 mouse assessed as host survival at 240 mg/kg/day, ip for 9 days compound administered through water+alcohol vehicle relative to control; format: functional; details: route intraperitoneal; summary of the method: as §2
P388 [14] = assay: Antitumor activity against mouse P388 cells allografted in DBA/2 mouse assessed as host survival at 20 mg/kg/day, ip for 9 days compound administered through water+acetone vehicle relative to control; format: functional; details: route intraperitoneal; summary of the method: as §2
Mus musculus [15] = assay: Toxicity in DBA/2 mouse allografted with mouse P388 cells assessed as change in body weight at 20 mg/kg/day, ip for 9 days compound administered through water+acetone vehicle; format: organism-based; set-up: route intraperitoneal; details: in vivo, 216 h; summary of the method: as §1
P388 [16] = assay: Antitumor activity against mouse P388 cells allografted in DBA/2 mouse assessed as host survival at 20 mg/kg/day, ip for 9 days compound administered through water+alcohol vehicle relative to control; format: functional; details: route intraperitoneal; summary of the method: as §2
Mus musculus [17] = assay: Toxicity in DBA/2 mouse allografted with mouse P388 cells assessed as change in body weight at 20 mg/kg/day, ip for 9 days compound administered through water+alcohol vehicle; format: organism-based; set-up: route intraperitoneal; details: in vivo, 216 h; summary of the method: as §1
P388 [18] = assay: Antitumor activity against mouse P388 cells allografted in DBA/2 mouse assessed as host survival at 4 mg/kg/day, ip for 9 days compound administered through saline vehicle relative to control; format: functional; details: route intraperitoneal; summary of the method: as §2
Mus musculus [19] = assay: Toxicity in DBA/2 mouse allografted with mouse P388 cells assessed as change in body weight at 4 mg/kg/day, ip for 9 days compound administered through saline vehicle; format: organism-based; set-up: route intraperitoneal; details: in vivo, 216 h
Mus musculus [20] = assay: Toxicity in DBA/2 mouse allografted with mouse P388 cells assessed as change in body weight at 5.9 mg/kg/day, ip for 9 days compound administered through water+alcohol vehicle; format: organism-based; set-up: route intraperitoneal; details: in vivo, 216 h
P388 [21] = assay: Antitumor activity against mouse P388 cells allografted in DBA/2 mouse assessed as host survival at 2 mg/kg/day, ip for 9 days compound administered through saline vehicle relative to control; format: functional; details: route intraperitoneal; summary of the method: as §2
Mus musculus [22] = assay: Toxicity in DBA/2 mouse allografted with mouse P388 cells assessed as change in body weight at 2 mg/kg/day, ip for 9 days compound administered through saline vehicle; format: organism-based; set-up: route intraperitoneal; details: in vivo, 216 h
P388 [23] = assay: Antitumor activity against mouse P388 cells allografted in DBA/2 mouse assessed as host survival at 5.9 mg/kg/day, ip for 9 days compound administered through water+alcohol vehicle relative to control; format: functional; details: route intraperitoneal; summary of the method: as §2
Mus musculus [24] = assay: Toxicity in DBA/2 mouse allografted with mouse P388 cells assessed as change in body weight at 9 mg/kg/day, ip for 9 days compound administered through water+alcohol vehicle; format: organism-based; set-up: route intraperitoneal; details: in vivo, 216 h
P388 [25] = assay: Antitumor activity against mouse P388 cells allografted in DBA/2 mouse assessed as host survival at 9 mg/kg/day, ip for 9 days compound administered through water+alcohol vehicle relative to control; format: functional; details: route intraperitoneal; summary of the method: as §2

COC1=C[C@]23CCCN2CCc2cc4c(cc2[C@@H]3[C@@H]1OC(=O)[C@@H](O)c1ccccc1)OCO4
Activity (P388 [1]): inactive | Activity (Mus musculus [2]): Toxic

COC1=C[C@]23CCCN2CCc2cc4c(cc2[C@@H]3[C@@H]1OC(=O)OCc1ccccc1)OCO4
Activity (P388 [1]): inactive

C=C(CC(=O)OC)C(=O)O[C@@H]1C(OC)=C[C@]23CCCN2CCc2cc4c(cc2[C@H]13)OCO4
T/C (P388 [3]): 198% | Activity (Mus musculus [4]): Toxic | Activity (Mus musculus [5]): -1.3 g | Activity (Mus musculus [6]): -1.1 g | T/C (P388 [7]): 135% | Activity (Mus musculus [8]): -3 g | T/C (P388 [9]): 173% | Activity (Mus musculus [10]): -0.1 g | Activity (Mus musculus [11]): -1.4 g | T/C (P388 [12]): 167% | T/C (P388 [13]): 169%

COC(=O)/C(=C/C(=O)O[C@@H]1C(OC)=C[C@]23CCCN2CCc2cc4c(cc2[C@H]13)OCO4)CCC(C)C
T/C (P388 [14]): 131% | Activity (Mus musculus [15]): 0.9 g

C/C=C/C=C/C(=O)O[C@@H]1C(OC)=C[C@]23CCCN2CCc2cc4c(cc2[C@H]13)OCO4
Activity (Mus musculus [5]): -1.8 g | T/C (P388 [7]): 125% | T/C (P388 [9]): 150% | Activity (Mus musculus [10]): 0.9 g | T/C (P388 [16]): 130% | Activity (Mus musculus [17]): 0.9 g

CCOC(=O)O[C@@H]1C(OC)=C[C@]23CCCN2CCc2cc4c(cc2[C@H]13)OCO4
Activity (P388 [1]): inactive

COC(=O)C[C@](O)(CCC(C)C)C(=O)O[C@@H]1C(OC)=C[C@]23CCCN2CCc2cc4c(cc2[C@H]13)OCO4 [DEOXYHARRINGTONINE]
T/C (P388 [18]): 174% | Activity (Mus musculus [19]): 0 g | Activity (Mus musculus [20]): -0.9 g | T/C (P388 [21]): 126% | Activity (Mus musculus [22]): 0.8 g | T/C (P388 [23]): 184%

COC(=O)C[C@@](O)(CCC(C)C)C(=O)O[C@@H]1C(OC)=C[C@]23CCCN2CCc2cc4c(cc2[C@H]13)OCO4
T/C (P388 [18]): 150% | Activity (Mus musculus [24]): -2.2 g | Activity (Mus musculus [19]): 0.5 g | T/C (P388 [25]): 131%

CCC(C)(OC(=O)OCC(Cl)(Cl)Cl)C(=O)O[C@@H]1C(OC)=C[C@]23CCCN2CCc2cc4c(cc2[C@H]13)OCO4 (some centres undefined)
Activity (P388 [1]): inactive
